Bioassay records deposited in PubChem by Broad Institute.
An excerpt weighted towards active compounds, which were near 2.2% of everything screened.
SIRT5 inh: inhibitors of human sirtuin-5 desuccinylase; Q9NXA8; Purified SirT5, succinyl-peptide AMC, trypsin-coupled fluorescence; inhibition, % at 15 µM; 1.1% of 330,000 active; in the data active means inhibition above about 15%
Target sequence (Q9NXA8 whole entry, looked up): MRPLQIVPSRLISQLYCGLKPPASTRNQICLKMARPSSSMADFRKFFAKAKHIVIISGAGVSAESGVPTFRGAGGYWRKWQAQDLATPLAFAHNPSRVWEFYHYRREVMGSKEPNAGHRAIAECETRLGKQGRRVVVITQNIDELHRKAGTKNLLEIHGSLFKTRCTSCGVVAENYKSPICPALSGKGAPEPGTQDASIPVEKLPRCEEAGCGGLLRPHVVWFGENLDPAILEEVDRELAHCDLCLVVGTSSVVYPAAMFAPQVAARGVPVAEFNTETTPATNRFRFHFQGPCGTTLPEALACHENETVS
FN deposition inh: fibronectin deposition inhibition | AH1F fibroblasts, Alexa488-fibronectin deposition fluorescence, overnight | inhibition, % at 12.6 µM | 0.086% of 350,000 active | AID 743247;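 active means mean inhibition across replicates of 30% or more, regardless of how many single replicates reach that level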
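Assay system: AH1F fibroblast monolayer, labelled fibronectin deposition. Amount: 10000 cells per well. Also added: labelled fibronectin 24 nM. Compound: single-point pinned compound. Incubation: cell attachment 1 h, compound and FN exposure overnight. Detection: fluorescence after three HBSS washes, excitation 485 nm, emission 525 nm. Read-out: inhibition of fibronectin deposition signal.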
PGC1a acetyl inh: modulators of PGC1a acetylation; U2OS PGC1a acetylation, AlphaScreen anti-acetyl-lysine; with virally co-expressed GCN5 acetyltransferase; inhibition, % at 15.6 µM; 0.17% of 350,000 active;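 active means every replicate shows inhibition of at least 40%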
FGF22 binding: binders of recombinant human FGF22 by thermal shift; activity (Tm shift, normalised), % at 9.99 µM; 1.5% of 340,000 active; Q9HCT0; AID 651658; SYPRO orange fluorescence; percent of sucrose octasulfate shift, DMSO zero;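 active means mean Tm shift, scaled 0 neutral to 100 positive control, at about 1.3% or above, every replicate too, limit read from the data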
ERAP1 HTS inh: blocks human ERAP1 aminopeptidase activity. AID 652197. recombinant ERAP1, Leu-AMC fluorescence, 60 min. 0.15% of 340,000 active. Q9NZ08. inhibition, % at 10.7 µM;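 active means mean replicate inhibition of at least 30%, or all replicates individually reaching that 30% level; inactive means mean below 30% and not every replicate reaching it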
Hits are given with their value; - = inactive; ? = inconclusive; . = no result given.

SMILES	SIRT5 inh	FN deposition inh	PGC1a acetyl inh	FGF22 binding	ERAP1 HTS inh
Cc1nc(SCc2ccc(O)c([N+](=O)[O-])c2)c([N+](=O)[O-])[nH]1	-	-	-	-	55
CN(C(=O)COC(=O)/C=C/c1cn(-c2ccccc2)nc1-c1ccc2c(c1)OCCO2)C1CCS(=O)(=O)C1 (stereo not given)	-	-	-	43	-
c1ccc(Cc2nnc(-c3ccccc3)o2)cc1	.	-	.	.	.
O=S1(=O)CC(N2CCC(c3ccccc3)CC2)CN1Cc1ccccc1 (stereo not given)	37.2	-	-	-	-
COc1cccc(NC(=O)N[C@H]2C=C[C@H](CC(=O)N3CCN(C)CC3)O[C@H]2CO)c1	-	.	.	.	-
COc1ccccc1CNC(=O)C(NS(=O)(=O)c1cccc2nsnc12)C(C)C (stereo not given)	19.2	-	-	-	.
O=C(CSc1ccc(-c2ccccn2)nn1)N1CCCCC1	15.1	-	.	-	-
CCC(=O)N1N=C(c2cccc(NS(C)(=O)=O)c2)CC1c1cccs1 (stereo not given)	-	-	-	-	-
CN(C)c1cc(Nc2ccc(O)cc2)c([N+](=O)[O-])c2nonc12	-	-	-	-	.
NC(=O)c1ccc(C(F)(F)F)cn1	32.2	-	-	-	-
COCCN(C[C@H]1[C@H](c2ccccc2)[C@H](CO)N1C(C)=O)C(=O)c1ccncc1	-	-	-	-	-
CCOc1ccc2nc(NC(=O)CSc3ccc(Cl)cc3)sc2c1	.	-	.	.	.
C[C@@H]1CCCCO[C@H](CN(C)C(=O)Nc2ccccc2)[C@@H](C)CN([C@@H](C)CO)C(=O)c2cc(N(C)C)ccc2O1	-	.	-	-	-
COc1ccc(-c2cn(CCCOCc3ccccc3)nn2)cc1	-	-	.	-	-
CCOc1cc(C(=O)OCC(=O)Nc2cc(C)on2)ccc1OCC(C)C	-	-	.	44	-
Cc1cc(C(=O)Nc2cccc3c2O[C@H](CN(C)Cc2ccccc2)[C@@H](C)CN([C@H](C)CO)C3=O)n(C)n1	-	.	.	-	-
Cc1cccc(N2NC(=O)/C(=C/c3ccc(-c4ccc(Cl)c(C(=O)O)c4)o3)C2=O)c1	16	-	-	-	-
COc1ccc(NC2=Nc3ccccc3N3C2=Nc2c(c(C)nn2-c2ccc(C)cc2)C3c2cccnc2)cc1 (stereo not given)	.	.	-	.	.
Cc1ccc(S(=O)(=O)Nc2ccccc2C(=O)NCc2cccnc2)cc1	-	-	91	-	-
CCn1nc(CC(=O)O)c2ccccc2c1=O	-	-	-	43.7	-
Cc1cccc(NC(=S)N/N=C2\CC(C)(C)Oc3ccc(O)cc32)c1	-	38.6	.	-	-
CC=Cc1ccc2n(c1=O)C[C@H]1[C@H](CO)[C@@H](C(=O)N(C)C)[C@@H]2N1Cc1cc(F)ccc1F (mixture of isomers)	-	.	.	-	-
Cc1ccc(C(OCC(C)(C)C[N+](C)(C)C)c2ccccc2)cc1 (stereo not given)	-	-	-	-	39
CCN(CC(=O)Nc1ccc(NC(C)=O)cc1)C(=O)C(c1ccccc1)c1ccccc1	-	-	.	43.5	-
Cc1cc(C(F)(F)F)n(-c2nc(C(=O)NNS(=O)(=O)c3ccccc3)cs2)n1	.	-	-	.	.
SMILES	SIRT5 inh	FN deposition inh	PGC1a acetyl inh	FGF22 binding	ERAP1 HTS inh
CCn1c(/C=C/c2cc[n+](C)cc2)nc2ccccc21	-	-	-	-	59
O=C(O)C[C@@H]1C=C[C@@H](NC(=O)c2ccccc2F)[C@H](CO)O1	-	-	-	-	-
O=C(c1ccc(NS(=O)(=O)c2cccc3cccnc23)cc1)N1CCCCC1	-	-	.	43.7	-
C[C@H](CO)N1C[C@H](C)[C@H](CN(C)C(=O)Nc2ccc(C(F)(F)F)cc2)OCCCC[C@H](C)Oc2ccc(NS(=O)(=O)c3ccc(F)cc3)cc2C1=O	-	-	-	-	-
Cc1ccc(S(=O)(=O)N(C)C[C@H]2Oc3ccc(NC(=O)CCC(F)(F)F)cc3C(=O)N([C@H](C)CO)C[C@@H]2C)cc1	-	-	48	-	-
O=C(O)c1cc(O)c2c(c1)C(=O)c1cccc(O)c1C2=O	18	-	?	-	-
O=C(C[C@@H]1C[C@@H]2c3cc(NC(=O)c4ccc5c(c4)OCO5)ccc3O[C@@H]2[C@@H](CO)O1)NCc1ccc(Oc2ccccc2)cc1	-	31	-	-	-
